Data reported in ChEMBL document CHEMBL4765413, “Discovery of novel anti-angiogenesis agents. Part 11: Development of PROTACs based on active molecules with potency of promoting vascular normalization” (Eur J Med Chem, 2020).

Key:
[1] = target: Vascular endothelial growth factor receptor 2 (Homo sapiens, UniProt P35968); assay: Inhibition of recombinant human N-terminal GST-tagged VEGFR2 (789 to end residues) expressed in baculovirus infected Sf9 insect cells using Poly (4:1 Glu, Tyr) as substrate incubated for 1 hr by ADP-Glo luminescent assay
Chain of Vascular endothelial growth factor receptor 2 (P35968 whole entry): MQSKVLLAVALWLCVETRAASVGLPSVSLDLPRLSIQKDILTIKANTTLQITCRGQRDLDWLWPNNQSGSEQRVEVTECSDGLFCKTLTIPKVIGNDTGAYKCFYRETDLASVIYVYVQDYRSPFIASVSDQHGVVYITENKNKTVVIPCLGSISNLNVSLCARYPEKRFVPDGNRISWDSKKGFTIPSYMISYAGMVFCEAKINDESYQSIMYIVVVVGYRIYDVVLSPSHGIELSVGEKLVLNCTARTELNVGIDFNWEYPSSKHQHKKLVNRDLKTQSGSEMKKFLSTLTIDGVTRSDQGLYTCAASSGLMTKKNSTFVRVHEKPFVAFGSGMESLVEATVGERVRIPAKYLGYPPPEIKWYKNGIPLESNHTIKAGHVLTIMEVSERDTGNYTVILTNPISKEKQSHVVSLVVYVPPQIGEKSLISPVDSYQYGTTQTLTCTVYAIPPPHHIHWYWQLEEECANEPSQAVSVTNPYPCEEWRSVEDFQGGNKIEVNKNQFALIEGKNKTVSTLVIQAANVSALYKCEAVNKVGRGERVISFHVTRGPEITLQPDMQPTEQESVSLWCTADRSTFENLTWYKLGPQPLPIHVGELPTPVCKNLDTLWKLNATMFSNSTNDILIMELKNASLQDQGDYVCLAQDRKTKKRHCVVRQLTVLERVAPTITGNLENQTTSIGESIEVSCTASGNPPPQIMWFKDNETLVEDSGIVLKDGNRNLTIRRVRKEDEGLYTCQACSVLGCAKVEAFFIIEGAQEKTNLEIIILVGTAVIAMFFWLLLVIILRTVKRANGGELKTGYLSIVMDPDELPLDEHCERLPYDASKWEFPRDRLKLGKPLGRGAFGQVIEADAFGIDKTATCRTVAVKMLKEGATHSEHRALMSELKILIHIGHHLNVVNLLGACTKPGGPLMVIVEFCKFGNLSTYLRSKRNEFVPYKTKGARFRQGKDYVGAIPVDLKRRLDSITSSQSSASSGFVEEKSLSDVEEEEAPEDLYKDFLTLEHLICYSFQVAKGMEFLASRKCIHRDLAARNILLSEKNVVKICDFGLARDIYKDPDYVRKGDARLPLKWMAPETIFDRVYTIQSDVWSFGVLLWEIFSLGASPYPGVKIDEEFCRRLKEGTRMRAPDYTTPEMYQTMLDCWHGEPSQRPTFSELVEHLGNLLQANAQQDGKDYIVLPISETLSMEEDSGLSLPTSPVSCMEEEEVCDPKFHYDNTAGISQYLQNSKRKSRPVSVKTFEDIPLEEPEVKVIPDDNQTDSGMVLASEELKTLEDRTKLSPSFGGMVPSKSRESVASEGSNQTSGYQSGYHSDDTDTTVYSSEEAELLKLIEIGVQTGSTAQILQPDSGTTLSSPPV

EA.hy 926 = assay: Antiangiogenic activity in human EA.hy 926 cells measured after 24 hrs by MTT assay; conditions: EA.hy 926, 24 h
HEK293 = assay: Cytotoxicity against HEK293 cells measured after 24 hrs by MTT assay; format: cell-based; conditions: human, hek293, 24 h
[2] = target: von Hippel-Lindau disease tumor suppressor/Vascular endothelial growth factor receptor 2 (Homo sapiens) (UniProt P35968+P40337); assay: Protac activity at VHL/VEGFR2 in human EA.hy 926 cells assessed as induction of VEGFR2 degradation at 80 uM measured after 72 hrs by Western blot analysis relative to control; format: cell-based
Chain of von Hippel-Lindau disease tumor suppressor/Vascular endothelial growth factor receptor 2 (Homo sapiens) (P35968 20-1356 limits assumed): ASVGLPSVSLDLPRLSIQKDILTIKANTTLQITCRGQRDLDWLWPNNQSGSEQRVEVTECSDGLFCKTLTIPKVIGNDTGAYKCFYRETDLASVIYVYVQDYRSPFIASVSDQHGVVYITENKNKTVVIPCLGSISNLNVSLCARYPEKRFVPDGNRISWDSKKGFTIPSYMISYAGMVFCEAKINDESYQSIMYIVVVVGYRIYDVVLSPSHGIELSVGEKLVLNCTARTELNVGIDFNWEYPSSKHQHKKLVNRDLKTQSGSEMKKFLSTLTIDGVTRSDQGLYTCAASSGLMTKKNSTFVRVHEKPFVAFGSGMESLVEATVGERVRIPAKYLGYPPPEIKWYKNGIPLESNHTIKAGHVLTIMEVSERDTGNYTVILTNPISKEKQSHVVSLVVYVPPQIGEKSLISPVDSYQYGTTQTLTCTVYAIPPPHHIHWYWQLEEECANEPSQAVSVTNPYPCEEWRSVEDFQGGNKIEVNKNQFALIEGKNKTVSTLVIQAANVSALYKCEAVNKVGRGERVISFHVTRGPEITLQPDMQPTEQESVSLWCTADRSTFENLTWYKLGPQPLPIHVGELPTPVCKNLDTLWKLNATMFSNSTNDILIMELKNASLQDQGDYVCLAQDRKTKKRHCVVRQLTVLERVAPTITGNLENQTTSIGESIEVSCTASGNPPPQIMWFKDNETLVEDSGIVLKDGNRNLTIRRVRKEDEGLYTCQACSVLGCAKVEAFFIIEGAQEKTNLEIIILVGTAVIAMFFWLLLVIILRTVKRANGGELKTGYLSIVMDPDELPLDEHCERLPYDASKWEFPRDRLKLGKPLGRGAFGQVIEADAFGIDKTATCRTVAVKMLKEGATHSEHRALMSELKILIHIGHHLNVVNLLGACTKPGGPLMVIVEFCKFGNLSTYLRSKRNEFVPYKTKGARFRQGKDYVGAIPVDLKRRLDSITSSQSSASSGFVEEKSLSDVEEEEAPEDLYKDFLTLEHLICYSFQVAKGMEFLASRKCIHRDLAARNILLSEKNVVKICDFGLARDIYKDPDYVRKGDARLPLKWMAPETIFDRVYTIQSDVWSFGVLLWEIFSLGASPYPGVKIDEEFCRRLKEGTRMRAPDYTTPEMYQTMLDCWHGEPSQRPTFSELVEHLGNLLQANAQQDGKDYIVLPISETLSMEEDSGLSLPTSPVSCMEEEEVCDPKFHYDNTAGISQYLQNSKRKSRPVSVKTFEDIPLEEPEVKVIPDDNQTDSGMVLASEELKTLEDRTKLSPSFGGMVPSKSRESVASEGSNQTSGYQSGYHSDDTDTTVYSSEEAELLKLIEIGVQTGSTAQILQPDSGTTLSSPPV
Chain of von Hippel-Lindau disease tumor suppressor/Vascular endothelial growth factor receptor 2 (Homo sapiens) (P40337 whole entry partner): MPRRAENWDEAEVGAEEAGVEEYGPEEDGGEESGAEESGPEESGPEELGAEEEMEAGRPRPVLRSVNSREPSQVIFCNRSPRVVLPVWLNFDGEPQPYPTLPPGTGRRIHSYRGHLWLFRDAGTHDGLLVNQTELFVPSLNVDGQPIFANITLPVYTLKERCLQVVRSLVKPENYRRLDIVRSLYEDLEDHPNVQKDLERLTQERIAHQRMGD
In short: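 EA.hy926 cells were exposed to DMSO vehicle or test compound, then lysed in SDS sample buffer and normalized by BCA protein assay. Equal protein amounts were run on SDS-PAGE and transferred to PVDF. Membranes were blocked in 5% milk/TBS-Tween and probed with anti-VEGFR-2 (1:500), with GAPDH (1:10000) as loading control. Detection used HRP secondary and ECL, with densitometric quantification.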

| Structure (SMILES) | IC50 [1] | IC50 (EA.hy 926) | Activity (HEK293) | Activity [2] |
| --- | --- | --- | --- | --- |
| Cc1ncsc1-c1ccc(CNC(=O)[C@@H]2C[C@@H](O)CN2C(=O)[C@@H](NC(=O)CCCCCC(=O)n2nc(N)c3c(-c4cccc(NC(=O)Nc5cccc(C(C)C)c5)c4)cccc32)C(C)(C)C)cc1 | > 1 µM | > 100 µM | Non-Toxic | – |
| Cc1ncsc1-c1ccc(CNC(=O)[C@@H]2C[C@@H](O)CN2C(=O)[C@@H](NC(=O)CCCCCCCCCCC(=O)n2nc(N)c3c(-c4cccc(NC(=O)Nc5cccc(C(C)C)c5)c4)cccc32)C(C)(C)C)cc1 | 0.208 µM | 32.8 µM | Non-Toxic | 70% |
| Cc1ncsc1-c1ccc(CNC(=O)[C@@H]2C[C@@H](O)CN2C(=O)[C@@H](NC(=O)CCCCCCCCCCCCCCC(=O)n2nc(N)c3c(-c4cccc(NC(=O)Nc5cccc(C(C)C)c5)c4)cccc32)C(C)(C)C)cc1 | > 1 µM | > 100 µM | Non-Toxic | – |
| Cc1ccc(F)c(NC(=O)Nc2ccc(-c3cccc4c3c(N)nn4C(=O)CCCCCC(=O)N[C@H](C(=O)N3C[C@H](O)C[C@H]3C(=O)NCc3ccc(-c4scnc4C)cc3)C(C)(C)C)cc2)c1 | > 1 µM | 133 µM | Non-Toxic | – |
